SKKanGAS inh = blocks kanamycin growth of S. pyogenes SKKanGAS strain. BacTiter-Glo, 6 h. inhibition, % at 7.5 µM. actives 1.3% (n = 300,000). AID 1662;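 active = mean replicate score, as percent of positive control median, at least 50; inconclusive = mean below 50 but one replicate at or above 50; inactive = mean and every replicate below 50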;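 note: strain carries kanamycin resistance gene driven by streptokinase promoter and grows in 40 µg/ml kanamycin; loss of luminescence reflects streptokinase promoter inhibition or plain growth inhibition; 0% = median of DMSO wells and 100% = positive control at its reference dose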
Rad51 HR inh = Rad51 (human) homologous recombination inhibition; Q06609; hRad51 DNA strand exchange, fluorescence dequenching; inhibition, % at 10 µM; actives 0.085% (n = 200,000); AID 1385;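 active = inhibition above 40% at the single screening dose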;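 note: 0% = DMSO control wells and 100% = blanks with heterologous ssDNA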
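material = hRad51 filaments on single-stranded DNA | reagent = Donor/quencher-labelled 47-bp dsDNA substrate | compound = 10 µM final, single point | schedule = strand-exchange reaction 15 min at room temperature | measured by = fluorescein emission 520 nm, excitation 485 nm | read-out basis = % inhibition versus plate control and blank means | benchmarks = plate controls and plate blanks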
Autophagy HCS = autophagy modulation, high-content screen; actives 0.98% (n = 190,000); AID 463193; MEF GFP-LC3 puncta imaging; test concentration mostly 10 µM; calls only at 10 µM (by protocol);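 active = percentage of spot-positive cells more than 3 SD above its plate mean, without a fluorescence outlier flag or 80% toxicity; inconclusive = no clear call, values can overlap the other calls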;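 note: spot-positive cell cutoff set from DMSO-treated cells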
WT yeast gro inh = growth inhibition of WT yeast, mitochondrial fusion screen; actives 2.1% (n = 190,000); inhibition, % at 10 µM; mitochondrial fusion phenotypic screen, WT strain; in the data active = inhibition above about 58%; tested in S. cerevisiae
Cl transport mod = modulators of human KCC2 chloride dependent transport. Q9H2X9. KCC2 cells, thallium flux FluoZin-2 fluorescence. B-score of Tl+ flux slope (higher = more flux/activation; lower = inhibition) at 10 µM. actives 2.2% (n = 190,000). AID 1456;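 active = thallium flux slope and its plate-corrected score both differing from the plate sample mean at a set confidence after two filtering rounds, in either direction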;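 note: slope of fluorescence scaled to starting intensity during 10 to 20 s after thallium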
Target sequence (Q9H2X9 whole entry, looked up): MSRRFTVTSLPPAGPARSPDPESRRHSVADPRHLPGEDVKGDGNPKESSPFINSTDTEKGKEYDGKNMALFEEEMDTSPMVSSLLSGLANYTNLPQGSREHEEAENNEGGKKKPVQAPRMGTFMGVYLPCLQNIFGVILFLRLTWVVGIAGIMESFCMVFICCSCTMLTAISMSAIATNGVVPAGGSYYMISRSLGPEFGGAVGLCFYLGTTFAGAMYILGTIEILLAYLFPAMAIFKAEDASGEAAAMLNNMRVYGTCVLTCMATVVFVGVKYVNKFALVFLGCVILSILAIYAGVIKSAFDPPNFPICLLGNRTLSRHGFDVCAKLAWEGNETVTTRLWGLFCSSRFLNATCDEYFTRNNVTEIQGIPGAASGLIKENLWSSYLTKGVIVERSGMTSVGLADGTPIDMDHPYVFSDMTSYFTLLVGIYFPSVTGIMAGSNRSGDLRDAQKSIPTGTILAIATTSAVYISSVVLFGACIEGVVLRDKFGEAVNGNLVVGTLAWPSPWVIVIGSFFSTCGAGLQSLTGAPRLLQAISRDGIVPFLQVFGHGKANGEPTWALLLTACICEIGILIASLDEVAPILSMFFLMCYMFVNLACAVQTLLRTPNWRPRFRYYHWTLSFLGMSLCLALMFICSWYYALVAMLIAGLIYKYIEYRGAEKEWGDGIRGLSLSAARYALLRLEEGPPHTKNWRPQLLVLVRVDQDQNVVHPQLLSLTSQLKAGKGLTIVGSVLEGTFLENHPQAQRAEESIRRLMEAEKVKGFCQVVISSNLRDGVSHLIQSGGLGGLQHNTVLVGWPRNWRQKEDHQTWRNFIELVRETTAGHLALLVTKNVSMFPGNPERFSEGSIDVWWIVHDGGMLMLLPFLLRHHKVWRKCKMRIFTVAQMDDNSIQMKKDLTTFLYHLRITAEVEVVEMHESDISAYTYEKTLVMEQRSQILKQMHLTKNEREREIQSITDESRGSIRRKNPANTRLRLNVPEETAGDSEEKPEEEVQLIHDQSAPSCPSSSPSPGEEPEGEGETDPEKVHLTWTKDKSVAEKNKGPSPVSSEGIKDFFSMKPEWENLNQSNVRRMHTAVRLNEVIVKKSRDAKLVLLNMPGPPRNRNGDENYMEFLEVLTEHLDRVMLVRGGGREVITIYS
Ins promoter up = MIN6 insulin promoter up-regulation | MIN6 insulin promoter-GFP reporter, high-content imaging; stronger effect = higher value | z-score at 5 µM | actives 0.3% (n = 190,000);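 active = z-score above 3 at 5 µM with at least 500 cells counted in the well; inconclusive = wells under 500 cells, flagged as cytotoxic or low count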
An asterisk follows results filed as active. Compounds with a hit are over-represented: about 4.2% of the library has one in this group of screens.

How did Cc1nc(-c2ccc(S(=O)(=O)Nc3ccc(Br)cc3Cl)s2)cs1 do in these assays?
SKKanGAS inh: 73.9*; Cl transport mod: 2.66; Ins promoter up: 0.55

How did CCN(CC)CCNC(=O)c1ccc(NC(=O)c2c(C)nn(-c3ccc(F)cc3)c2Cl)cc1 do in these assays?
SKKanGAS inh: 2.3

How did O=C1S/C(=C\c2ccc(O)c([N+](=O)[O-])c2)C(=O)N1Cc1cccc([N+](=O)[O-])c1 do in these assays?
SKKanGAS inh: -4.1; Rad51 HR inh: 3.3; Autophagy HCS: inactive; WT yeast gro inh: 86.0*; Ins promoter up: 0.61

Results for Cc1nonc1CN(C)C(=O)c1cc(COc2ccc(F)cc2Cl)on1 ?
SKKanGAS inh: -11.9

How did CN(C)CCN=Cc1c(O)n(Cc2ccc3c(c2)OCO3)c(=O)c2ccccc12 do in these assays?
SKKanGAS inh: -1.4; Rad51 HR inh: -23.0; Autophagy HCS: inactive; WT yeast gro inh: -12.3; Cl transport mod: 0.214; Ins promoter up: -1.16

What do the screens show for `CC(C)C[C@H](NC(=O)c1[nH]cnc1C(=O)N[C@H](C)c1ccccc1)C(=O)OCc1ccccc1`?
SKKanGAS inh: 72.9*; Rad51 HR inh: -5.5; Autophagy HCS: inactive; WT yeast gro inh: 11.4; Cl transport mod: 0.444; Ins promoter up: 2.01

What do the screens show for `CC(=O)N/N=C/C1=CCC2CC1C2(C)C` (stereo not drawn)?
SKKanGAS inh: -9.1; Rad51 HR inh: -9.9; Autophagy HCS: inactive; WT yeast gro inh: 13.1; Cl transport mod: 1.27; Ins promoter up: -0.51

How did O=C1N/C(=N\N=C\c2cccs2)SC1Cc1cccc(Cl)c1 (stereo not drawn) do in these assays?
SKKanGAS inh: -15.8; Rad51 HR inh: 5.2; Autophagy HCS: inactive; WT yeast gro inh: -5.8; Cl transport mod: 0.116; Ins promoter up: 1.14

How did O=C(Nc1ccon1)c1sc2cc(F)ccc2c1Cl do in these assays?
Rad51 HR inh: 4.2; Autophagy HCS: active; WT yeast gro inh: 6.2; Cl transport mod: -0.456; Ins promoter up: -0.17

What do the screens show for `O=C(NCc1nc(-c2ccc(C(F)(F)F)cc2)no1)Nc1cc(Cl)cc(Cl)c1`?
SKKanGAS inh: 108.9*; Rad51 HR inh: 10.3; Cl transport mod: 0.701; Ins promoter up: -1.1

How did C=CCNC(=O)/C(C#N)=C\c1cc(Cl)c(OCC)c(OC)c1 do in these assays?
SKKanGAS inh: 2.8; Rad51 HR inh: 3.3; Autophagy HCS: inactive; WT yeast gro inh: 5.8; Cl transport mod: 0.156; Ins promoter up: -0.83

What do the screens show for `CC(C)COc1ccc(-c2nn(-c3ccccc3)cc2C(=O)Nc2nccs2)cc1`?
SKKanGAS inh: 96.2*; Rad51 HR inh: 3.8; Autophagy HCS: inactive; WT yeast gro inh: 22.3; Cl transport mod: 0.685

How did O=C(Nc1ccccc1NC(=O)c1csnn1)c1csnn1 do in these assays?
SKKanGAS inh: -4.0; Rad51 HR inh: -23.1; Autophagy HCS: inactive; WT yeast gro inh: -2.1; Cl transport mod: -1.09; Ins promoter up: 0.14

Results for CCCCn1c(-c2ccco2)nc2oc3ccccc3c(=O)c2c1=O ?
SKKanGAS inh: 50.3*; Rad51 HR inh: 3.1; Cl transport mod: 0.000376; Ins promoter up: -0.22

Results for COc1ccc(-c2nc(-c3ccc(NC(=O)c4ccncc4)cc3)no2)cc1OC ?
SKKanGAS inh: 54.6*; Rad51 HR inh: 5.7; WT yeast gro inh: 4.9; Cl transport mod: -0.377

Results for COc1ccc(/C=C2/C(=O)N(c3nc4ccccc4s3)N=C2CSc2ccc(Cl)cc2)cc1 ?
SKKanGAS inh: 68.3*; Autophagy HCS: inactive; WT yeast gro inh: 2.4; Cl transport mod: -0.0282; Ins promoter up: 0.14

What do the screens show for `CC(=O)Nc1ccccc1OCC(=O)NC(C)c1ccccc1` (stereo not drawn)?
SKKanGAS inh: 0.5; Rad51 HR inh: 2.9; Autophagy HCS: inactive; WT yeast gro inh: -5.2; Cl transport mod: 1.14; Ins promoter up: -0.83

Results for N#Cc1ccc(-c2ccc(Cl)cc2)nc1SCC(=O)c1cccc(Cl)c1 ?
SKKanGAS inh: -5.2; Rad51 HR inh: -5.0; Autophagy HCS: active; WT yeast gro inh: -2.8; Ins promoter up: 6.91*

How did CN1CCN(C(=O)CCCN2C(=O)/C(=C/c3ccccc3)SC2=S)CC1 do in these assays?
SKKanGAS inh: 2.0

What do the screens show for `CN(C(=O)CC1C(=O)NCCN1Cc1cccc(C(F)(F)F)c1)C1CCOCC1` (stereo not drawn)?
SKKanGAS inh: -0.2

Results for COc1ccc(C)cc1S(=O)(=O)N(C)CC(=O)Nc1ccccc1 ?
SKKanGAS inh: -7.4; Rad51 HR inh: 19.8; Autophagy HCS: inactive; WT yeast gro inh: 3.6; Cl transport mod: 1.79; Ins promoter up: 0.3

Results for Cc1nnc(-c2cccc(Br)c2)c2cn(-c3ccc(Br)cc3)nc12 ?
SKKanGAS inh: 55.6*; Rad51 HR inh: 6.1; Autophagy HCS: inactive; WT yeast gro inh: 58.8; Cl transport mod: -0.285; Ins promoter up: -1.3

How did COC(=O)c1c(NC(=O)c2nc3nc(C)cc(C(F)F)n3n2)sc2c1CCC2 do in these assays?
SKKanGAS inh: 22.0; Rad51 HR inh: 4.8; Autophagy HCS: inactive; WT yeast gro inh: 59.6*; Ins promoter up: -0.66

Results for Clc1ccc(Nc2ncnc3c2cnn3-c2ccccc2)cc1 ?
SKKanGAS inh: 81.0*; Rad51 HR inh: 7.5; Autophagy HCS: inactive; WT yeast gro inh: 5.5; Cl transport mod: 1.04; Ins promoter up: -0.91

How did COc1ccc(NC(=S)N/N=C/c2cccn2Cc2ccc(F)cc2Cl)cc1 do in these assays?
Rad51 HR inh: -23.6; Autophagy HCS: inactive; WT yeast gro inh: 38.8; Cl transport mod: 3.8*; Ins promoter up: -0.24

What do the screens show for `CC(C)c1ccc(NC(=S)Nc2ccc(OC(F)(F)F)cc2)cc1`?
SKKanGAS inh: -0.7; Autophagy HCS: inactive; WT yeast gro inh: 27.5; Cl transport mod: 0.567; Ins promoter up: 0.18

How did CCCn1c(=O)c(C(=O)NC(C)c2ccccc2)c(O)c2ccccc21 (stereo not drawn) do in these assays?
SKKanGAS inh: -2.9

Results for Clc1ccc(-c2csc3ncnc(Cl)c23)cc1 ?
SKKanGAS inh: 2.4; Rad51 HR inh: -3.7; Autophagy HCS: inactive; WT yeast gro inh: 18.0; Cl transport mod: 0.31; Ins promoter up: -0.14

What do the screens show for `Cc1cccc(Oc2nccc(C(F)(F)F)c2C(=O)Nc2ccc(F)cc2F)c1`?
SKKanGAS inh: 4.3; Rad51 HR inh: 7.8; Cl transport mod: -0.492; Ins promoter up: 3.57*

How did CNC(=O)COC(=O)c1cc(SC)ccc1Cl do in these assays?
SKKanGAS inh: 1.2; Rad51 HR inh: -0.7; Autophagy HCS: active; WT yeast gro inh: -10.1; Cl transport mod: -0.7; Ins promoter up: 0.25

Results for CN1CCN(C(=O)C2=C[C@@H](c3csc4ccccc34)C[C@@H](OCc3ccc(CO)cc3)O2)CC1 ?
SKKanGAS inh: -7.6; Rad51 HR inh: -5.0; Autophagy HCS: inactive; WT yeast gro inh: 2.2; Cl transport mod: -0.188; Ins promoter up: 0.23

Results for Cc1cccn2c(Nc3ccccc3)c(-c3ccccn3)nc12 ?
SKKanGAS inh: 68.0*; Rad51 HR inh: 4.7; Autophagy HCS: inactive; WT yeast gro inh: 75.0; Cl transport mod: -0.349; Ins promoter up: -1.71

High-throughput results (PubChem)
